Activity calls are given as the source filed them. No rule for the calls is given here.
Experiment: cholesterol efflux inhibition via mutant SR-BI C384S, dose response, mechanism study for SR-BI HDL uptake inhibitor project, cell-based, ldlA CHO, [3H]cholesterol, dry powder (AID 602138)
Settings: ldlA CHO cells mSR-BI C384S, [3H]cholesterol efflux to HDL; at 25 µM (top of the series)
Procedure, shortened: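 Dosing: compound in assay medium with 0.5% DMSO / System: Cys384S SR-BI mutant ldlA CHO cells / Measured by: scintillation counting, medium and lysate / Times: 1 h compound pre-exposure at 37 °C, 2 h efflux / Probe or stimulus: HDL, 100 µg/mL final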

SMILES	efflux, lower = inhibition
COCC(=O)N1CCc2cc(-c3csc(NC(=O)c4cc(OC)cc(OC)c4)n3)ccc21	6.26% (active)
C[C@H](C(=O)NC1CCCC1)N(C(=O)Cn1nnc(-c2ccc3c(c2)OCO3)n1)C1CCCCC1	5.73% (active)
